Activity calls are given as the source filed them. The calls are words filed in the database; no cut-off is given here.
Key:
[1] = Inhibition of GDH (unknown origin) using NADP+ and glutamate as substrate preincubated for 0.5 hrs followed by substrate addition and measured after 1 hr by EZMTT reagent-based UV-Vis absorbance assay; parameters: species or system Homo sapiens
A549 [2] = assay: Antiproliferative activity against human A549 cells after 5 days by EZMTT reagent-based assay; format: functional, cell-based; settings: A549, 120 h
A549 [3] = assay: Antiproliferative activity against human A549 cells after 5 days by EZMTT reagent-based assay relative to control; format: functional
H22 [4] = assay: Antiproliferative activity against mouse H22 cells after 5 days by EZMTT reagent-based assay; format: functional, cell-based; settings: H22, 120 h
H22 [5] = assay: Antiproliferative activity against mouse H22 cells after 5 days by EZMTT reagent-based assay relative to control; format: functional
CAKI-1 [6] = assay: Antiproliferative activity against human Caki1 cells after 5 days by EZMTT reagent-based assay; format: functional, cell-based; settings: CAKI-1, 120 h
CAKI-1 [7] = assay: Antiproliferative activity against human Caki1 cells after 5 days by EZMTT reagent-based assay relative to control; format: functional
HCT-116 [8] = assay: Antiproliferative activity against human HCT116 cells after 5 days by EZMTT reagent-based assay; format: functional, cell-based; settings: HCT-116, 120 h
HCT-116 [9] = assay: Antiproliferative activity against human HCT116 cells after 5 days by EZMTT reagent-based assay relative to control; format: functional
[10] = target: T1, Glutaminase kidney isoform, mitochondrial (Homo sapiens, UniProt O94925); assay: Inhibition of human KGA preincubated for 15 to 30 mins followed by substrate addition and measured after 3 to 4 hrs by GDH-EZMTT reagent-based GDH coupled assay
T1 sequence (O94925 whole entry): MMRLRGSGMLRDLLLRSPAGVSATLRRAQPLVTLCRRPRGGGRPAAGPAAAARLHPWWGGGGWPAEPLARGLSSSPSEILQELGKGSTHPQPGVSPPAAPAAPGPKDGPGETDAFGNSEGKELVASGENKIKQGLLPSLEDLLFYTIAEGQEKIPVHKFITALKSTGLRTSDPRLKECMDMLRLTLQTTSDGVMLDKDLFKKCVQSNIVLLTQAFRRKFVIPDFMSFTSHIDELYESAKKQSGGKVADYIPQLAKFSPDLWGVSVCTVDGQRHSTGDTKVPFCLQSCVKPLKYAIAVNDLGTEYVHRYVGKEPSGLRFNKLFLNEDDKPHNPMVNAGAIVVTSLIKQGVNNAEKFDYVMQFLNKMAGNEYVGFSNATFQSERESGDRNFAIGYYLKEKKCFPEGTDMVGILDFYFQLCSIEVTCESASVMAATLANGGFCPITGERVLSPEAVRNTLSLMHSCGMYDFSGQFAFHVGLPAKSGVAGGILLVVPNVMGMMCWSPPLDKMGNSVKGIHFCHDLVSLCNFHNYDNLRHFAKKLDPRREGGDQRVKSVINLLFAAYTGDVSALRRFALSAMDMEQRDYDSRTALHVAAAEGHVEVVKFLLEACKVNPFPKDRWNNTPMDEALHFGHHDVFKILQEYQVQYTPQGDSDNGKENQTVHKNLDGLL

H22 [11] = assay: Antitumor activity against mouse H22 cells transplanted in ICR mouse assessed as reduction in tumor weight at 10 mg/kg, sc administered once daily for 10 consecutive days relative to control; format: functional; parameters: scale not given: the % may be the effect or the level left
Procedure, shortened: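 H22 liver cancer model in young SPF ICR mice, n=10 per group. Compound given subcutaneously once daily at 10 mg/kg, 10 injections; the control group received N.S. End-point tumour size and weight, body weight and survival were recorded. Treated groups were compared with control by unpaired t test.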

[12] = Drug level in tumor of mouse H22 cells transplanted ICR mouse at 10 mg/kg, sc administered once daily for 10 consecutive days by HPLC analysis; format: ADME, organism-based, Neoplasm; settings: in vivo
Procedure, shortened: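 Compound accumulation was measured in end-point tumours from H22-bearing ICR mice after once-daily subcutaneous 10 mg/kg dosing, 10 injections. Tumour content was analysed by HPLC.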

[13] = Metabolic stability in ICR mouse blood after 2 hrs by HPLC analysis; format: ADME, tissue-based
Procedure, shortened: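 Compound was incubated in blood for 2 h and its remaining concentration was quantified by HPLC.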

[14] = Metabolic stability in mouse liver microsomes at 50 uM after 4 hrs in presence of NADPH by HPLC analysis; format: ADME, Microsome; settings: read-out: Stability
Procedure, shortened: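 Compound was incubated with mouse liver microsomes for 4 h, with coumarin as the control. The remaining level was quantified by HPLC using UV absorbance at 254 nm.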

[15] = Retention time of compound in mouse liver microsomes at 50 uM by LC-MS/MS analysis; format: ADME, Microsome
H22 [16] = assay: Antitumor activity against mouse H22 cells transplanted in ICR mouse assessed as induction of fibrous hyperplasia at tumor region at 10 mg/kg, sc administered once daily for 10 consecutive days by hematoxylin and eosin staining-based assay; format: functional, organism-based
H22 [17] = assay: Antitumor activity against mouse H22 cells transplanted in ICR mouse assessed as induction of inflammatory cell infiltration at tumor region at 10 mg/kg, sc administered once daily for 10 consecutive days by hematoxylin and eosin staining-based assay; format: functional, organism-based
H22 [18] = assay: Antitumor activity against mouse H22 cells transplanted in ICR mouse assessed as induction of foam-like histiocytic reaction at tumor region at 10 mg/kg, sc administered once daily for 10 consecutive days by hematoxylin and eosin staining-based assay; format: functional, organism-based
H22 [19] = assay: Antitumor activity against mouse H22 cells transplanted in ICR mouse assessed as induction of scattered deformed nuclei at tumor region at 10 mg/kg, sc administered once daily for 10 consecutive days by hematoxylin and eosin staining-based assay; format: functional, organism-based
H22 [20] = assay: Antitumor activity against mouse H22 cells transplanted in ICR mouse assessed as induction of tumor deterioration at 10 mg/kg, sc administered once daily for 10 consecutive days by hematoxylin and eosin staining-based assay; format: functional, organism-based
[21] = Solubility of compound; format: physicochemical
A549 [22] = assay: Induction of ROS generation in human A549 cells at 10 uM after 12 hrs by DCFH-DA staining-based fluorescence microscopic analysis; format: functional, cell-based
Procedure, shortened: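 A549 cells were seeded at 10000 per well and exposed to compound at 0, 3 or 10 µM for 12 h. ROSUP at 100 µg/ml served as the positive control, alongside untreated cells. ROS was then assessed.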

[23] = Drug uptake in human Caki1 cells after 24 hrs using gold nanoparticles by microspectrometric based Raman spectra assay; format: ADME, cell-based; settings: caki-1, 24 h
Procedure, shortened: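 Compound was premixed 1:1 with nanogold particles, at up to 2 µM. Glutamine-dependent Caki-1 cells were treated for 3, 9, 16 and 24 h, then SERS spectra were collected. Signal at 1352 cm^-1 served as the compound marker for cellular concentration.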

[24] = Drug uptake in human Caki1 cells up to 2 uM after 24 hrs without gold nanoparticles by microspectrometric analysis based Raman spectra assay; format: ADME, cell-based; settings: caki-1, 24 h

SMILES | IC50 [1] | IC50 (A549 [2]) | Imax (A549 [3]) | IC50 [10] | also measured
Cn1cc(CC(=O)Nc2nnc(CCCCc3ccc(NC(=O)Cc4cccc(OC(F)(F)F)c4)nn3)[se]2)c2ccccc21 | > 13000 nM | 17 nM | 80% |  | IC50 (H22 [4]): > 10000 nM; Imax (H22 [5]): 10%; IC50 (CAKI-1 [6]): 14 nM; Imax (CAKI-1 [7]): 90%; IC50 (HCT-116 [8]): 9 nM; Imax (HCT-116 [9]): 92%
COc1ccc2c(c1)c(CC(=O)Nc1nnc(CCCCc3ccc(NC(=O)Cc4cccc(OC(F)(F)F)c4)nn3)[se]1)cn2C | > 13000 nM | 10 nM | 90% | 10 nM | IC50 (H22 [4]): 4050 nM; Imax (H22 [5]): 70%; IC50 (CAKI-1 [6]): 20 nM; Imax (CAKI-1 [7]): 90%; IC50 (HCT-116 [8]): 20 nM; Imax (HCT-116 [9]): 92%; Activity (H22 [11]): 40%; Drug uptake [12]: Active; Stability [13]: Stable; remaining at 4 h, 50 µM [14]: 30%; Retention_time [15]: 10.7 min; Activity (H22 [16]): Active; Activity (H22 [17]): Active; Activity (H22 [18]): Active; Activity (H22 [19]): Active; Activity (H22 [20]): Active
O=c1ccc2ccccc2o1 [COUMARIN] |  |  |  |  | remaining at 4 h, 50 µM [14]: 14%
c1ccc(CNc2nnc(CCSCCc3nnc(NCc4ccccc4)[se]3)[se]2)cc1 | > 13000 nM | > 13000 nM | 0% | > 13000 nM | 
Cn1ccc(CC(=O)Nc2nnc(CCSCCc3nnc(NC(=O)Cc4ccn(C)c4)[se]3)[se]2)c1 | > 13000 nM | 1000 nM | 82% |  | 
O=C(Cc1ccccc1)Nc1nnc(CCSCCc2nnc(NC(=O)Cc3ccccc3)[se]2)[se]1 | > 13000 nM | 230 nM | 82% |  | 
c1ccc(CCNc2nnc(CCSCCc3nnc(NCCc4ccccc4)[se]3)[se]2)cc1 | > 13000 nM | > 13000 nM | 0% | > 13000 nM | 
O=C(Cc1ccccc1)Nc1nnc(CCSCCc2nnc(NC(=O)Cc3ccccc3)s2)s1 | > 13000 nM | 420 nM | 72% |  | Imax (H22 [5]): 29%; IC50 (CAKI-1 [6]): 1160 nM; Imax (CAKI-1 [7]): 73%; IC50 (HCT-116 [8]): 540 nM; Imax (HCT-116 [9]): 69%
O=c1c2ccccc2[se]n1CCCCCCn1[se]c2ccccc2c1=O |  |  |  |  | IC50 (H22 [4]): 840 nM; Imax (H22 [5]): 100%; IC50 (CAKI-1 [6]): 1290 nM; Imax (CAKI-1 [7]): 100%; IC50 (HCT-116 [8]): 2170 nM; Imax (HCT-116 [9]): 100%
Nc1nnc(CCSCCc2nnc(NC(=O)CC34CC5CC(CC(C5)C3)C4)[se]2)[se]1 | > 13000 nM | 5000 nM | 60% | 300 nM | 
O=C(Cc1ccccc1)Nc1nnc(CCCCc2nnc(NC(=O)Cc3ccccc3)s2)s1 | > 13000 nM | > 13000 nM | 0% |  | solubility [21]: Insoluble
Nc1nnc(CCSCCc2nnc(NC(=O)Cc3ccccc3)s2)s1 | > 13000 nM | > 13000 nM |  |  | 
Cn1ccc(CC(=O)Nc2nnc(CCSCCc3nnc(N)[se]3)[se]2)c1 | > 13000 nM | > 13000 nM |  | 2100 nM | 
Nc1nnc(CCSCCc2nnc(NC(=O)C34CC5CC(CC(C5)C3)C4)[se]2)[se]1 | > 13000 nM | > 13000 nM | 0% | 8000 nM | 
O=C(Cc1cccc(OC(F)(F)F)c1)Nc1ccc(CCCCc2nnc(NC(=O)Cn3cc(F)c(=O)[nH]c3=O)[se]2)nn1 | > 13000 nM | 460 nM | 91% | 20 nM | Activity (A549 [22]): Active
Cn1cc(CC(=O)Nc2nnc(CCSCCc3nnc(NC(=O)Cc4cn(C)c5ccccc45)s3)s2)c2ccccc21 | > 13000 nM | 2900 nM | 80% |  | IC50 (H22 [4]): > 10000 nM; Imax (H22 [5]): 42%; IC50 (CAKI-1 [6]): 3920 nM; Imax (CAKI-1 [7]): 85%; IC50 (HCT-116 [8]): 2200 nM; Imax (HCT-116 [9]): 93%; Drug uptake [23]: Dose-dependent effect; Drug uptake [24]: Not Active
Cn1cc(CC(=O)Nc2nnc(CCSCCc3nnc(NC(=O)Cc4cn(C)c5ccccc45)[se]3)[se]2)c2ccccc21 | > 13000 nM | 110 nM | 81% |  | IC50 (H22 [4]): 1380 nM; Imax (H22 [5]): 71%; IC50 (CAKI-1 [6]): 400 nM; Imax (CAKI-1 [7]): 87%; IC50 (HCT-116 [8]): 320 nM; Imax (HCT-116 [9]): 94%; Drug uptake [23]: Dose-dependent effect; Drug uptake [24]: Not Active
Cn1ccc(CC(=O)Nc2nnc(CCSCCc3nnc(NC(=O)Cc4ccn(C)c4)s3)s2)c1 | > 13000 nM | 2200 nM | 80% |  | 
COc1ccc(Nc2nnc(CCSCCc3nnc(Nc4ccc(OC)cc4)[se]3)[se]2)cc1 | > 13000 nM | > 13000 nM | 0% | > 13000 nM | 
Cn1ccc(CC(=O)Nc2nnc(CCSCCc3nnc(N)s3)s2)c1 | > 13000 nM | > 13000 nM |  | 5100 nM | 
Cn1cc(CC(=O)Nc2nnc(CCSCCc3nnc(N)[se]3)[se]2)c2ccccc21 | > 13000 nM | > 13000 nM |  | 1100 nM | Drug uptake [23]: Dose-dependent effect; Drug uptake [24]: Not Active
Cn1cc(CC(=O)Nc2nnc(CCSCCc3nnc(N)s3)s2)c2ccccc21 | > 13000 nM | > 13000 nM |  | 1400 nM | 
Nc1nnc(CCCCc2nnc(NC(=O)Cc3ccccc3)s2)s1 | > 13000 nM | > 13000 nM | 0% | > 13000 nM | 
O=C(Nc1nnc(CCSCCc2nnc(NC(=O)C34CC5CC(CC(C5)C3)C4)[se]2)[se]1)C12CC3CC(CC(C3)C1)C2 | > 13000 nM | > 13000 nM | 0% | 1700 nM | 
Nc1nnc(CCSCCc2nnc(NC(=O)Cc3ccccc3)[se]2)[se]1 | > 13000 nM | > 13000 nM |  | 2800 nM | 
